# Measurements from article PMC5260928 (Bioorganic & medicinal chemistry, 2016).
# What was measured:
# [1] = biological target: gp41 hydrophobic pocket (Fe(envC)3) (Human immunodeficiency virus type 1 group M subtype B, UniProt P04578); experiment: Surface plasmon resonance; type: binding, HIV-1; conditions: for kd: SPR 1:1 binding kinetic analysis, RUmax fixed; for kd1 / kd2: bivalent binding model
# HIV-1 Ba-L and IIIB = experiment: Virus-cell fusion; type: cell-based; conditions: for activity against VCF: result in words; for IC50: Human immunodeficiency virus 1, BAL|IIIB, read-out: IC50 against VCF
# In short: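 MAGI-CCR5 cells, 10,000 per well, grown overnight in DMEM with 10% FBS. Medium replaced with test compound at 6 dilutions, each in triplicate. HIV-1 Ba-L (CCR5-tropic) or IIIB (CXCR4-tropic) added at ~10 TCID50/well. Assay run at 2% serum and incubated 48 h. Read-out is Tat-induced β-Gal expression by chemiluminescence.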
# HIV-1 IIIB = experiment: CXCR4-tropic MAGI antiviral assay; type: cell-based; conditions: IIIB virus
# [2] = biological target: gp41 hydrophobic pocket (Fe(env2.0)3) (Human immunodeficiency virus type 1 group M subtype B, UniProt P04578); experiment: Fluorescence competitive binding assay for the hydrophobic pocket, Fe; design: species or system HIV-1; conditions: for Ki: Inhibition constant KI, dimers, 1:1 binding model with Rt = 7.2 µM, poor fit; for improvement (reduction) of KI over the respective monomer: compared with monomers 3 and 4
# HIV-1 Ba-L = experiment: CCR5-tropic MAGI antiviral assay; type: cell-based; conditions: Ba-L virus
# HXB2 Env = conditions: read-out: IC50 CCF; cell-cell fusion, three-subunit peptidomimetics; cited from earlier work
molecule,measurement,setting,value
"Nc1ccc(C(=O)N[C@@H](Cc2c[nH]c3ccccc23)C(=O)O)cc1OCCc1c[nH]c2ccccc12 [Compound 3, H2N-[Trp]-Trp-OH]",kd,[1],0.834 s⁻¹
same,activity against VCF,HIV-1 Ba-L and IIIB,ineffective
"Nc1ccc(C(=O)N[C@@H](Cc2c[nH]c3ccccc23)C(=O)O)cc1OCc1ccc(Cl)cc1 [Compound 4, H2N-[Phe4Cl]-Trp-OH]",kd,[1],0.820 s⁻¹
same,activity against VCF,HIV-1 Ba-L and IIIB,ineffective
O=C(CCC(=O)Nc1ccc(C(=O)N[C@@H](Cc2c[nH]c3ccccc23)C(=O)O)cc1OCCc1c[nH]c2ccccc12)NCCOCCOCCOCCNC(=O)CCC(=O)Nc1ccc(C(=O)N[C@@H](Cc2c[nH]c3ccccc23)C(=O)O)cc1OCCc1c[nH]c2ccccc12 [Compound 7],residual fusion activity at plateau of antiviral activity,HIV-1 IIIB,~ 6%
same,kd,[1],0.060 s⁻¹
same,kd1,[1],0.0869 s⁻¹
same,kd2,[1],0.0145 s⁻¹
same,Ki,[2],1 µM
same,residual fusion activity at plateau of antiviral activity,HIV-1 Ba-L,~ 20%
same,IC50,HIV-1 Ba-L and IIIB,3 to 5 µM
O=C(CCC(=O)Nc1ccc(C(=O)N[C@@H](Cc2c[nH]c3ccccc23)C(=O)O)cc1OCc1ccc(Cl)cc1)NCCOCCOCCOCCNC(=O)CCC(=O)Nc1ccc(C(=O)N[C@@H](Cc2c[nH]c3ccccc23)C(=O)O)cc1OCc1ccc(Cl)cc1 [Compound 8],kd,[1],0.037 s⁻¹
same,kd1,[1],0.0638 s⁻¹
same,kd2,[1],0.0033 s⁻¹
same,Ki,[2],5.3 µM
same,IC50,HIV-1 Ba-L and IIIB,3 to 5 µM
O=C(CCc1c[nH]c2ccccc12)NCCCCCC(=O)Nc1ccc(C(=O)N[C@@H](Cc2c[nH]c3ccccc23)C(=O)O)cc1OCCc1c[nH]c2ccccc12 [Compound 10],kd,[1],0.093 s⁻¹
same,improvement (reduction) of KI over the respective monomer,[2],6 fold
same,IC50,HIV-1 Ba-L and IIIB,13 to 17 µM
O=C(CCc1c[nH]c2ccccc12)NCCCCCC(=O)Nc1ccc(C(=O)N[C@@H](Cc2c[nH]c3ccccc23)C(=O)O)cc1OCc1ccc(Cl)cc1 [Compound 11],kd,[1],0.186 s⁻¹
same,improvement (reduction) of KI over the respective monomer,[2],6 fold
same,IC50,HIV-1 Ba-L and IIIB,13 to 17 µM
H2N-Asn-[Trp]-Trp-COOH,IC50,HXB2 Env,6 µM
H2N-Trp-[Trp]-Leu-COOH,IC50,HXB2 Env,5 µM
